According to ChEMBL document CHEMBL4689842, “EUbOPEN Chemogenomics Library wave 1” (2021):

Test system: HEK-293T
Experiment: Multiplex assay against HEK293T;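 as to Population Tubulin-Different-Phenotype (%): share of the cells with healthy nuclei that show this phenotype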
Assay type: toxicity, cell-based
Conditions: human
Summary of the method: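 Cells stained live at seeding with Hoechst33342, BioTracker Green Microtubule Cytoskeleton Dye, MitoTracker Red and Annexin V Alexa Fluor 680 were imaged on a CQ1 microscope at 37°C and 5% CO2 after compound addition. Their classification by CellPathfinder machine-learning gating ran from Hoechst high-intensity objects versus normal cells, to healthy, pyknosed or fragmented nuclei among normal cells, to mitotic or apoptotic among pyknosed cells. Tubulin, mitochondrial-mass and membrane-permeability phenotypes are per cents of healthy-nucleus cells.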

[1] = 12 h, 1 µM, compound concentration 1 uM, replicate 1
[2] = 12 h, 1 µM, compound concentration 1 uM, replicate 2
[3] = 12 h, 10 µM, compound concentration 10 uM, replicate 1
[4] = 12 h, 10 µM, compound concentration 10 uM, replicate 2
[5] = 24 h, 1 µM, compound concentration 1 uM, replicate 1
[6] = 24 h, 1 µM, compound concentration 1 uM, replicate 2
[7] = 24 h, 10 µM, compound concentration 10 uM, replicate 1
[8] = 24 h, 10 µM, compound concentration 10 uM, replicate 2
[9] = 48 h, 1 µM, compound concentration 1 uM, replicate 1
[10] = 48 h, 1 µM, compound concentration 1 uM, replicate 2
[11] = 48 h, 10 µM, compound concentration 10 uM, replicate 1
[12] = 48 h, 10 µM, compound concentration 10 uM, replicate 2

## Cc1ccccc1C(c1ccccc1C)N1C2CCC1CC(O)(c1ccccc1)C2 (configuration not stated)
[1]
  Population Apoptotic (%): 48%
  Population Healthy Nuclei (%): 40%
  Population Mitotic Cells (%): 51%
  Population Normal (%): 82%
  Population Pyknosed Nuclei (%): 48%
  Total Cell Count: 233
[2]
  Population Apoptotic (%): 13%
  Population Healthy Nuclei (%): 39%
  Population Mitotic Cells (%): 86%
  Population Normal (%): 94%
  Population Pyknosed Nuclei (%): 55%
  Total Cell Count: 261
[3]
  Population Apoptotic (%): 53%
  Population Healthy Nuclei (%): 36%
  Population Mitotic Cells (%): 46%
  Population Normal (%): 88%
  Population Pyknosed Nuclei (%): 54%
  Total Cell Count: 350
[4]
  Population Healthy Nuclei (%): 26%
  Population Mitotic Cells (%): 78%
  Population Normal (%): 96%
  Population Pyknosed Nuclei (%): 69%
  Total Cell Count: 210
[5]
  Population Apoptotic (%): 43%
  Population Healthy Nuclei (%): 45%
  Population Mitotic Cells (%): 56%
  Population Normal (%): 82%
  Population Pyknosed Nuclei (%): 40%
  Total Cell Count: 254
[6]
  Population Apoptotic (%): 13%
  Population Healthy Nuclei (%): 61%
  Population Mitotic Cells (%): 86%
  Population Normal (%): 98%
  Population Pyknosed Nuclei (%): 32%
  Total Cell Count: 355
[7]
  Population Apoptotic (%): 49%
  Population Healthy Nuclei (%): 42%
  Population Mitotic Cells (%): 50%
  Population Normal (%): 91%
  Population Pyknosed Nuclei (%): 48%
  Total Cell Count: 339
[8]
  Population Healthy Nuclei (%): 43%
  Population Mitotic Cells (%): 68%
  Population Normal (%): 95%
  Population Pyknosed Nuclei (%): 53%
  Total Cell Count: 229
[9]
  Population Healthy Nuclei (%): 49%
  Population Mitotic Cells (%): 68%
  Population Normal (%): 87%
  Population Pyknosed Nuclei (%): 28%
  Total Cell Count: 301
[10]
  Population Healthy Nuclei (%): 85%
  Population Mitotic Cells (%): 87%
  Population Normal (%): 98%
  Population Pyknosed Nuclei (%): 10%
  Total Cell Count: 568
[11]
  Population Apoptotic (%): 50%
  Population Healthy Nuclei (%): 45%
  Population Mitotic Cells (%): 49%
  Population Normal (%): 91%
  Population Pyknosed Nuclei (%): 42%
  Total Cell Count: 372
[12]
  Population Apoptotic (%): 23%
  Population Healthy Nuclei (%): 72%
  Population Mitotic Cells (%): 76%
  Population Normal (%): 97%
  Population Pyknosed Nuclei (%): 24%
  Total Cell Count: 302

## Cc1cccc(CN2CCN(C(c3ccccc3)c3ccc(Cl)cc3)CC2)c1.Cl.Cl (configuration not stated)
[1]
  Population Apoptotic (%): 52%
  Population Fragmented Nuclei (%): 13%
  Population Healthy Nuclei (%): 25%
  Population Hoechst High Intensity Objects (%): 19%
  Population Membrane Permeable-Phenotype (%): 0%
  Population Mitochondria Different-Phenotype (%): 73%
  Population Mitotic Cells (%): 47%
  Population Normal (%): 80%
  Population Pyknosed Nuclei (%): 60%
  Population Tubulin-Different-Phenotype (%): 39%
  Total Cell Count: 198
[2]
  Population Apoptotic (%): 9%
  Population Fragmented Nuclei (%): 6%
  Population Healthy Nuclei (%): 48%
  Population Hoechst High Intensity Objects (%): 3%
  Population Membrane Permeable-Phenotype (%): 10%
  Population Mitochondria Different-Phenotype (%): 25%
  Population Mitotic Cells (%): 90%
  Population Normal (%): 96%
  Population Pyknosed Nuclei (%): 44%
  Population Tubulin-Different-Phenotype (%): 18%
  Total Cell Count: 170
[3]
  Population Apoptotic (%): 69%
  Population Fragmented Nuclei (%): 10%
  Population Healthy Nuclei (%): 40%
  Population Hoechst High Intensity Objects (%): 16%
  Population Membrane Permeable-Phenotype (%): 3%
  Population Mitochondria Different-Phenotype (%): 96%
  Population Mitotic Cells (%): 30%
  Population Normal (%): 83%
  Population Pyknosed Nuclei (%): 49%
  Population Tubulin-Different-Phenotype (%): 85%
  Total Cell Count: 255
[4]
  Population Apoptotic (%): 42%
  Population Fragmented Nuclei (%): 8%
  Population Healthy Nuclei (%): 38%
  Population Hoechst High Intensity Objects (%): 3%
  Population Membrane Permeable-Phenotype (%): 6%
  Population Mitochondria Different-Phenotype (%): 73%
  Population Mitotic Cells (%): 57%
  Population Normal (%): 96%
  Population Pyknosed Nuclei (%): 53%
  Population Tubulin-Different-Phenotype (%): 69%
  Total Cell Count: 206
[5]
  Population Apoptotic (%): 51%
  Population Fragmented Nuclei (%): 11%
  Population Healthy Nuclei (%): 33%
  Population Hoechst High Intensity Objects (%): 17%
  Population Membrane Permeable-Phenotype (%): 1%
  Population Mitochondria Different-Phenotype (%): 73%
  Population Mitotic Cells (%): 48%
  Population Normal (%): 82%
  Population Pyknosed Nuclei (%): 55%
  Population Tubulin-Different-Phenotype (%): 43%
  Total Cell Count: 204
[6]
  Population Apoptotic (%): 10%
  Population Fragmented Nuclei (%): 6%
  Population Healthy Nuclei (%): 66%
  Population Hoechst High Intensity Objects (%): 4%
  Population Membrane Permeable-Phenotype (%): 7%
  Population Mitochondria Different-Phenotype (%): 26%
  Population Mitotic Cells (%): 89%
  Population Normal (%): 95%
  Population Pyknosed Nuclei (%): 26%
  Population Tubulin-Different-Phenotype (%): 33%
  Total Cell Count: 221
[7]
  Population Apoptotic (%): 75%
  Population Fragmented Nuclei (%): 11%
  Population Healthy Nuclei (%): 41%
  Population Hoechst High Intensity Objects (%): 15%
  Population Membrane Permeable-Phenotype (%): 0%
  Population Mitochondria Different-Phenotype (%): 96%
  Population Mitotic Cells (%): 24%
  Population Normal (%): 84%
  Population Pyknosed Nuclei (%): 46%
  Population Tubulin-Different-Phenotype (%): 87%
  Total Cell Count: 274
[8]
  Population Apoptotic (%): 59%
  Population Fragmented Nuclei (%): 6%
  Population Healthy Nuclei (%): 56%
  Population Hoechst High Intensity Objects (%): 3%
  Population Membrane Permeable-Phenotype (%): 6%
  Population Mitochondria Different-Phenotype (%): 87%
  Population Mitotic Cells (%): 40%
  Population Normal (%): 96%
  Population Pyknosed Nuclei (%): 37%
  Population Tubulin-Different-Phenotype (%): 81%
  Total Cell Count: 246
[9]
  Population Apoptotic (%): 49%
  Population Fragmented Nuclei (%): 18%
  Population Healthy Nuclei (%): 34%
  Population Hoechst High Intensity Objects (%): 17%
  Population Membrane Permeable-Phenotype (%): 2%
  Population Mitochondria Different-Phenotype (%): 47%
  Population Mitotic Cells (%): 50%
  Population Normal (%): 82%
  Population Pyknosed Nuclei (%): 47%
  Population Tubulin-Different-Phenotype (%): 34%
  Total Cell Count: 244
[10]
  Population Apoptotic (%): 15%
  Population Fragmented Nuclei (%): 10%
  Population Healthy Nuclei (%): 75%
  Population Hoechst High Intensity Objects (%): 4%
  Population Membrane Permeable-Phenotype (%): 5%
  Population Mitochondria Different-Phenotype (%): 7%
  Population Mitotic Cells (%): 84%
  Population Normal (%): 95%
  Population Pyknosed Nuclei (%): 13%
  Population Tubulin-Different-Phenotype (%): 20%
  Total Cell Count: 397
[11]
  Population Apoptotic (%): 61%
  Population Fragmented Nuclei (%): 13%
  Population Healthy Nuclei (%): 55%
  Population Hoechst High Intensity Objects (%): 12%
  Population Membrane Permeable-Phenotype (%): 2%
  Population Mitochondria Different-Phenotype (%): 89%
  Population Mitotic Cells (%): 38%
  Population Normal (%): 87%
  Population Pyknosed Nuclei (%): 31%
  Population Tubulin-Different-Phenotype (%): 83%
  Total Cell Count: 309
[12]
  Population Apoptotic (%): 44%
  Population Fragmented Nuclei (%): 7%
  Population Healthy Nuclei (%): 68%
  Population Hoechst High Intensity Objects (%): 4%
  Population Membrane Permeable-Phenotype (%): 4%
  Population Mitochondria Different-Phenotype (%): 67%
  Population Mitotic Cells (%): 55%
  Population Normal (%): 95%
  Population Pyknosed Nuclei (%): 24%
  Population Tubulin-Different-Phenotype (%): 71%
  Total Cell Count: 355

## O=c1[nH]c2ccccc2n1C1CCN(Cc2ccc(-c3[nH]c4cc5ncnc5cc4nc3-c3ccccc3)cc2)CC1
[1]
  Population Apoptotic (%): 16%
  Population Fragmented Nuclei (%): 13%
  Population Healthy Nuclei (%): 69%
  Population Hoechst High Intensity Objects (%): 7%
  Population Membrane Permeable-Phenotype (%): 7%
  Population Mitochondria Different-Phenotype (%): 3%
  Population Mitotic Cells (%): 83%
  Population Normal (%): 92%
  Population Pyknosed Nuclei (%): 16%
  Population Tubulin-Different-Phenotype (%): 6%
  Total Cell Count: 646
[2]
  Population Apoptotic (%): 10%
  Population Fragmented Nuclei (%): 5%
  Population Healthy Nuclei (%): 89%
  Population Hoechst High Intensity Objects (%): 2%
  Population Membrane Permeable-Phenotype (%): 5%
  Population Mitochondria Different-Phenotype (%): 23%
  Population Mitotic Cells (%): 90%
  Population Normal (%): 97%
  Population Pyknosed Nuclei (%): 5%
  Population Tubulin-Different-Phenotype (%): 43%
  Total Cell Count: 1621
[3]
  Population Apoptotic (%): 38%
  Population Fragmented Nuclei (%): 10%
  Population Healthy Nuclei (%): 50%
  Population Hoechst High Intensity Objects (%): 20%
  Population Membrane Permeable-Phenotype (%): 22%
  Population Mitochondria Different-Phenotype (%): 40%
  Population Mitotic Cells (%): 61%
  Population Normal (%): 79%
  Population Pyknosed Nuclei (%): 39%
  Population Tubulin-Different-Phenotype (%): 91%
  Total Cell Count: 661
[4]
  Population Apoptotic (%): 24%
  Population Fragmented Nuclei (%): 2%
  Population Healthy Nuclei (%): 71%
  Population Hoechst High Intensity Objects (%): 13%
  Population Membrane Permeable-Phenotype (%): 13%
  Population Mitochondria Different-Phenotype (%): 51%
  Population Mitotic Cells (%): 75%
  Population Normal (%): 86%
  Population Pyknosed Nuclei (%): 25%
  Population Tubulin-Different-Phenotype (%): 86%
  Total Cell Count: 974
[5]
  Population Apoptotic (%): 11%
  Population Fragmented Nuclei (%): 14%
  Population Hoechst High Intensity Objects (%): 6%
  Population Membrane Permeable-Phenotype (%): 17%
  Population Mitochondria Different-Phenotype (%): 3%
  Population Mitotic Cells (%): 88%
  Population Normal (%): 93%
  Population Pyknosed Nuclei (%): 5%
  Population Tubulin-Different-Phenotype (%): 14%
  Total Cell Count: 776
[6]
  Population Apoptotic (%): 7%
  Population Fragmented Nuclei (%): 17%
  Population Healthy Nuclei (%): 79%
  Population Hoechst High Intensity Objects (%): 4%
  Population Membrane Permeable-Phenotype (%): 14%
  Population Mitochondria Different-Phenotype (%): 6%
  Population Mitotic Cells (%): 92%
  Population Normal (%): 95%
  Population Pyknosed Nuclei (%): 3%
  Population Tubulin-Different-Phenotype (%): 52%
  Total Cell Count: 2517
[7]
  Population Apoptotic (%): 54%
  Population Fragmented Nuclei (%): 12%
  Population Healthy Nuclei (%): 56%
  Population Hoechst High Intensity Objects (%): 31%
  Population Membrane Permeable-Phenotype (%): 9%
  Population Mitochondria Different-Phenotype (%): 70%
  Population Mitotic Cells (%): 45%
  Population Normal (%): 68%
  Population Pyknosed Nuclei (%): 31%
  Population Tubulin-Different-Phenotype (%): 83%
  Total Cell Count: 612
[8]
  Population Apoptotic (%): 28%
  Population Fragmented Nuclei (%): 2%
  Population Healthy Nuclei (%): 71%
  Population Hoechst High Intensity Objects (%): 23%
  Population Membrane Permeable-Phenotype (%): 6%
  Population Mitochondria Different-Phenotype (%): 67%
  Population Mitotic Cells (%): 71%
  Population Normal (%): 76%
  Population Pyknosed Nuclei (%): 26%
  Population Tubulin-Different-Phenotype (%): 72%
  Total Cell Count: 883
